Measured values published in ChEMBL document CHEMBL3259774, “Antimycobacterial activity of chiral aminoalcohols with camphane scaffold” (Eur J Med Chem, 2014).
pIC50: −log10 of the molar value. In brackets after ≈: the same amount, converted by molar mass. Where a name gives a salt, the structure may show the parent alone.

What was measured:
HEK-293T = test: Cytotoxicity against HEK293T cells after 72 hrs by MTT assay; assay type: cell-based; details: Homo sapiens
Outline: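 HEK 293T cells grown in RPMI-1640 with 10% heat-inactivated foetal calf serum and 2 mM L-glutamine, 37 °C, 5% CO2. Cells seeded at […] cells/ml, grown 24 h, then exposed 72 h to compounds serially diluted from fresh DMSO stocks (final DMSO ≤0.5%), ≥8 wells per concentration. MTT added for 4 h at 37 °C, formazan dissolved in 5% HCOOH/2-propanol, read at 580 nm. Survival expressed as % of untreated control; IC50 from sigmoidal curve fit.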

[1] = test system: Mycobacterium tuberculosis; test: Antimycobacterial activity against Mycobacterium tuberculosis H37Rv assessed as growth inhibition after 45 days; assay type: functional
Outline: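 Canetti proportion method on Löwenstein–Jensen egg medium. Each compound was added as a sterile DMSO suspension/solution before coagulation (30 min at 85 °C) and tested at five concentrations. Tubes were inoculated with 10⁵ cells/ml and incubated 45 days at 37 °C. Colony counts were expressed as percent of drug-free control. MIC is the lowest concentration giving complete inhibition (0% growth).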

Row | Compound | pIC50 (HEK-293T) | MIC [1] [µM]
1 | CC1CCN(C[C@H](O)[C@]23CC[C@H](CC2=O)C3(C)C)CC1 | 3.80 | 0.72 (≈ 0.201 µg/mL)
2 | CC1(C)[C@@H]2CC[C@@]1([C@@H](O)CN1CCN(c3ccccc3F)CC1)C(=O)C2 | 3.89 | 0.28 (≈ 0.101 µg/mL)
3 | CC1(C)[C@@H]2CC[C@@]1([C@@H](O)CN1CCCCC1)C(=O)C2 | 3.84 | 0.38 (≈ 0.101 µg/mL)
4 | CC1(C)[C@@H]2CC[C@@]1([C@H](O)CN1CCN(c3ccccc3F)CC1)C(=O)C2 | 3.92 | 0.28 (≈ 0.101 µg/mL)
5 | CC1(C)[C@@H]2CC[C@@]1([C@@H](O)CN1CCCC1)C(=O)C2 | – | 19.9 (≈ 5 µg/mL)
6 | CC1(C)[C@@H]2CC[C@@]1([C@H](O)CN1CCN(c3ccc(F)cc3)CC1)C(=O)C2 | 4.19 | 0.28 (≈ 0.101 µg/mL)
7 | CC1(C)[C@@H]2CC[C@@]1([C@@H](O)CN1CCOCC1)C(=O)C2 | < 3.70 | 0.37 (≈ 0.0989 µg/mL)
8 | CC1(C)[C@@H]2CC[C@@]1([C@@H](O)CN1CCSCC1)C(=O)C2 | – | 17.6 (≈ 5 µg/mL)
9 | CC(C)N(C[C@H](O)[C@]12CC[C@H](CC1=O)C2(C)C)C(C)C | 3.78 | 0.37 (≈ 0.104 µg/mL)
10 | CC1(C)[C@@H]2CC[C@@]1([C@H](O)CN1CCN(c3ccccc3)CC1)C(=O)C2 | – | 14.6 (≈ 5 µg/mL)
11 | CC1CCN(C[C@@H](O)[C@]23CC[C@H](CC2=O)C3(C)C)CC1 | 3.77 | 0.36 (≈ 0.101 µg/mL)
12 | CC1(C)[C@@H]2CC[C@@]1([C@@H](O)CN1CCN(c3ccc(Cl)cc3)CC1)C(=O)C2 | 5.07 | 7.96 (≈ 3 µg/mL)
13 | CC1(C)[C@@H]2CC[C@@]1([C@H](O)CN1CCOCC1)C(=O)C2 | – | 18.7 (≈ 5 µg/mL)
14 | CC1(C)[C@@H]2CC[C@@]1([C@H](O)CN1CCCCC1)C(=O)C2 | – | 18.8 (≈ 5 µg/mL)
15 | CN1CCN(C[C@H](O)[C@]23CC[C@H](CC2=O)C3(C)C)CC1 | – | 17.8 (≈ 5 µg/mL)
16 | CC1(C)[C@@H]2CC[C@@]1([C@@H](O)CN1CCN(c3ccc(F)cc3)CC1)C(=O)C2 | 4.09 | 0.28 (≈ 0.101 µg/mL)
17 | CC(C)N(C[C@@H](O)[C@]12CC[C@H](CC1=O)C2(C)C)C(C)C | – | 10.7 (≈ 3 µg/mL)
18 | CC1(C)[C@@H]2CC[C@@]1([C@H](O)CN1CCN(c3ccc(Cl)cc3)CC1)C(=O)C2 | 5.04 | 0.27 (≈ 0.102 µg/mL)
19 | CC[C@@H](CO)NCCN[C@@H](CC)CO [ETHAMBUTOL HYDROCHLORIDE] | – | 7.22
20 | CC1(C)[C@@H]2CC[C@@]1([C@@H](O)CN1CCN(c3ccccc3)CC1)C(=O)C2 | – | 14.6 (≈ 5 µg/mL)
21 | CN1CCN(C[C@@H](O)[C@]23CC[C@H](CC2=O)C3(C)C)CC1 | – | 17.8 (≈ 5 µg/mL)
22 | CC1(C)[C@@H]2CC[C@@]1([C@H](O)CN1CCSCC1)C(=O)C2 | – | 17.6 (≈ 5 µg/mL)
